Measurements published in ChEMBL document CHEMBL5653631, “A Potent and Selective ULK1 Inhibitor Suppresses Autophagy and Sensitizes Cancer Cells to Nutrient Stress” (iScience, 2018).

Tests used:
[1] = biological target: T1, Serine/threonine-protein kinase STK11 (Homo sapiens) (UniProt Q15831); assay: Inhibition of human recombinant LKB1 at 40 nM in presence of ATP by radiometric assay relative to control
T1 sequence (whole entry): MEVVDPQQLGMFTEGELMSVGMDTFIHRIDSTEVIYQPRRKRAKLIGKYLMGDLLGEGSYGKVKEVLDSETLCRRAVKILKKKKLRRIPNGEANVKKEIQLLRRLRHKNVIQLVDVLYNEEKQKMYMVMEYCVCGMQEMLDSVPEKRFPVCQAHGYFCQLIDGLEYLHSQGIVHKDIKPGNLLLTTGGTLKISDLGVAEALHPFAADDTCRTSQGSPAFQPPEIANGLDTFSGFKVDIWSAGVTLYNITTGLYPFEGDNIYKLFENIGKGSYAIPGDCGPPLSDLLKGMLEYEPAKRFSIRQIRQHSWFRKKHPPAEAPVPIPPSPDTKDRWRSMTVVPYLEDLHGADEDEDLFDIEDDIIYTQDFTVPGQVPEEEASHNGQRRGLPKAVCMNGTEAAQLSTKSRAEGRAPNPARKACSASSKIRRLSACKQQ

[2] = biological target: TGF-beta receptor type-2 (Homo sapiens) (UniProt P37173); assay: Inhibition of human recombinant TGFbR2 at 40 nM in presence of ATP by radiometric assay relative to control
[3] = biological target: Mitogen-activated protein kinase 14 (Homo sapiens) (UniProt Q16539); assay: Inhibition of human recombinant p38alpha at 40 nM related to control ULK1
[4] = biological target: Serine/threonine-protein kinase 38-like (Homo sapiens) (UniProt Q9Y2H1); assay: Inhibition of human recombinant NDR2 at 15 nM in presence of ATP by radiometric assay relative to control
[5] = biological target: T2, Tyrosine-protein kinase receptor TYRO3 (Homo sapiens) (UniProt Q06418); assay: Inhibition of human recombinant TYRO3 at 15 nM in presence of ATP by radiometric assay relative to control
T2 sequence (whole entry): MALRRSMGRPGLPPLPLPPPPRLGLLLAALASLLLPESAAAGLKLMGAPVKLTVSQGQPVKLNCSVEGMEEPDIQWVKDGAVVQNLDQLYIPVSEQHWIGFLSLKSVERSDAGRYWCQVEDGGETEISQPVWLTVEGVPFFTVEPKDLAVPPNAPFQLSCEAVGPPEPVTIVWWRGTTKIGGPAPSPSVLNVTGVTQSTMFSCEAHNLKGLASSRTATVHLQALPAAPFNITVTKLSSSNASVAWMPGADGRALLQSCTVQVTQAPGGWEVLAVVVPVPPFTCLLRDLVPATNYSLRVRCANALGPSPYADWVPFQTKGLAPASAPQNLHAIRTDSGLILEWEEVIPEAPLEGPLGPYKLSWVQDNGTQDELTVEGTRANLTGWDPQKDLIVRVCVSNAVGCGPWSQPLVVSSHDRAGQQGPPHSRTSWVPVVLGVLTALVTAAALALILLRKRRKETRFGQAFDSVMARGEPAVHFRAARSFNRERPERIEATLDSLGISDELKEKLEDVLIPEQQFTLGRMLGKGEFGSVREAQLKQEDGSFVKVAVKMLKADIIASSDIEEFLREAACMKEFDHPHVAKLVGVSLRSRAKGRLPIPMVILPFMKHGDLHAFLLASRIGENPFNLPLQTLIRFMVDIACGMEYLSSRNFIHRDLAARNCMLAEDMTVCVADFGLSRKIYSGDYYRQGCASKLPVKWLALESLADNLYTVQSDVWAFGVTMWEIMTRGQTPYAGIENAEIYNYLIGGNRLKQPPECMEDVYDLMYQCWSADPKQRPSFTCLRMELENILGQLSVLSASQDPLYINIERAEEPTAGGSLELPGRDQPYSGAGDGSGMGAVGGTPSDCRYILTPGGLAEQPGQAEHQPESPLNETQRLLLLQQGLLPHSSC

[6] = biological target: T3, Serine/threonine-protein kinase BRSK2 (Homo sapiens) (UniProt Q8IWQ3); assay: Inhibition of human recombinant BRSK2 at 15 nM in presence of ATP by radiometric assay relative to control
T3 sequence (whole entry): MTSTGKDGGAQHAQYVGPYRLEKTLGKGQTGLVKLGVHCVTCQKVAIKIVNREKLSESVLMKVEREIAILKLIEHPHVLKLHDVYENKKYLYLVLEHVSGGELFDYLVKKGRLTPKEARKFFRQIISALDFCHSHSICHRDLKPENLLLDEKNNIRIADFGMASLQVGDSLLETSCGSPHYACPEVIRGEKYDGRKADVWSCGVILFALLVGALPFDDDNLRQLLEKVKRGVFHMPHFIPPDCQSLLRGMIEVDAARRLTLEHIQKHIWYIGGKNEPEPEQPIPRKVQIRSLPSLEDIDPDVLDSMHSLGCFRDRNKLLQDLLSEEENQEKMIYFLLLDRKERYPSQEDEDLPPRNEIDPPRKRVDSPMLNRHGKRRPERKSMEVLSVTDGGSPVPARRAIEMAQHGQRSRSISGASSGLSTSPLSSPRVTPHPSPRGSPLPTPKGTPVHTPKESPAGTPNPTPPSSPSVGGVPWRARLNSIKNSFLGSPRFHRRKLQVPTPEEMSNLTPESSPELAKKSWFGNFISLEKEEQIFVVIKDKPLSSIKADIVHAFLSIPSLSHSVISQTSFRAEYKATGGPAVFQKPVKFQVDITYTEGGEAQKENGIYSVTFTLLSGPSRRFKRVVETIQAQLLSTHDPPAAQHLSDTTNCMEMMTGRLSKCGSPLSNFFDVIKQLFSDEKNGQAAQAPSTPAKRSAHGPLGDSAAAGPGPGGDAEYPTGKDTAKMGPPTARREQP
How it was run: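 Recombinant human kinase panel (327 kinases) run as radiometric activity assays, each kinase in duplicate at one compound concentration. Activity remaining expressed relative to vehicle control; percent inhibition taken as 100% minus % activity remaining.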

Serine/threonine-protein kinase 38-like (Homo sapiens), sequence (Q9Y2H1 2-464 limits assumed): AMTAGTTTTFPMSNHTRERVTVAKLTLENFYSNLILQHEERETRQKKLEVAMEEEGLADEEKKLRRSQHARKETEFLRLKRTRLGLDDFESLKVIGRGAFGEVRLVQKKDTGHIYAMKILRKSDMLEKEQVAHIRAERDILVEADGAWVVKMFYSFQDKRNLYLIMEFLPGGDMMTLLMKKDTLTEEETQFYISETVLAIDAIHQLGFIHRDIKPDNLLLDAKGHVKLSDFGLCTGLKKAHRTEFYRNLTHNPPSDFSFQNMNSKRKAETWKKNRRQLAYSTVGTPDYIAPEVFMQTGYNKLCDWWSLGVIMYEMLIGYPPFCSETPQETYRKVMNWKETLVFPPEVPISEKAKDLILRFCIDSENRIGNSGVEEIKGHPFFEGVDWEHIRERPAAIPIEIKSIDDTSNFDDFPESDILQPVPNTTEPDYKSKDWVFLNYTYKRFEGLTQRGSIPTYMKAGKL
Mitogen-activated protein kinase 14 (Homo sapiens), sequence (Q16539 whole entry): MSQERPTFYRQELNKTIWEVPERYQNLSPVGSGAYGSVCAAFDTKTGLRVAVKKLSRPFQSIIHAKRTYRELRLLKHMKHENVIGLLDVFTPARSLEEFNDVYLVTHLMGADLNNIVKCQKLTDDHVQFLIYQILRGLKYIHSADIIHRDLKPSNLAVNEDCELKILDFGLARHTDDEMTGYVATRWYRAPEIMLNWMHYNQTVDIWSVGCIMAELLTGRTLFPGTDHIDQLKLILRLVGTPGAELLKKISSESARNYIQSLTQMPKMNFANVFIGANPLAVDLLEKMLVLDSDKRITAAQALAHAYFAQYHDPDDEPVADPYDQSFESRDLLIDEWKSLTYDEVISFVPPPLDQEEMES
TGF-beta receptor type-2 (Homo sapiens), sequence (P37173 whole entry): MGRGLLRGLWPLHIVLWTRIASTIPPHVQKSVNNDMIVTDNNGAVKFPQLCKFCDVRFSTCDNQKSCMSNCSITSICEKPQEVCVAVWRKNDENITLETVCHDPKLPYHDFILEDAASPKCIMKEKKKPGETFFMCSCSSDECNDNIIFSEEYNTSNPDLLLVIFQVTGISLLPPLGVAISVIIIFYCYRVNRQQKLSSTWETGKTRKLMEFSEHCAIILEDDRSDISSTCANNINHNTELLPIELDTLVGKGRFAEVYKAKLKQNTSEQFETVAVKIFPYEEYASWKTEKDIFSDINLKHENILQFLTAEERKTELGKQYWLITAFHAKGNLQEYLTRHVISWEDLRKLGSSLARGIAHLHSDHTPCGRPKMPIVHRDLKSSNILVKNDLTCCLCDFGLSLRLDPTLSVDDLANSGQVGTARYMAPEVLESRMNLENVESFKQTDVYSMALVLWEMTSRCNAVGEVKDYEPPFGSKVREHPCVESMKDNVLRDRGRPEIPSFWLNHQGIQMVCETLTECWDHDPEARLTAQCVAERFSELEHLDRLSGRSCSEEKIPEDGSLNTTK

O=C(N[C@@H](C1CC1)C(F)(F)F)c1cc(-c2cnn3cc(-c4ccc(F)cc4)cnc23)cs1
inhibition [1]: 13% | inhibition [2]: 47% | fold change (FC) [3]: 0.01

CC(C)[C@H](NC(=O)c1cc(-c2cnn3cc(-c4ccc(OCCN5CCCCC5)cc4)cnc23)cs1)C(F)(F)F
inhibition [4]: 2% | inhibition [5]: 0% | inhibition [6]: 25%
